Experimental findings from ChEMBL document CHEMBL1123830, “gamma-Aminobutyric acid esters. 3. Synthesis, brain uptake, and pharmacological properties of C-18 glyceryl lipid esters of GABA with varying degree of unsaturation” (J Med Chem, 1987) are described below.

Series [1] is described as follows: Partition coefficient in octanol/water system was determined using [14C]-labeled compounds. It is filed as physicochemical.
Series [2] relates to Mus musculus. Description: Percentage decrease in general motor activity with respect to vehicle-injected control in mice at a dose of 30 mg/kg after ip administration. It is filed as functional. To be noted: route intraperitoneal.
The subject of series [3] is Mus musculus. Description: Tested for the quanitity of [14C]-labeled (radioactivity) compound taken up into the brain following subcutaneous injection at a 44 mg/kg. It is filed as functional. Put shortly:
(§1)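 Male Balb-c mice (20 ± 2 g) received ¹⁴C-labeled lipid (label on the GABA portion) sc, as diacetate salt or free amine, in 15% propylene glycol in water. Killed at 5 min; brain and liver weighed and homogenized in SDS/EDTA phosphate buffer (pH 7.6), then scintillation counted. nmol/g computed from total radioactivity. BPI = ([brain]/[liver]) × 100. Mean ± SD of three, or two, measurements.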

Series [4] has as its system Mus musculus. Kind of series: Tested for the quanitity of [14C]-labeled (radioactivity) compound taken up into the liver following subcutaneous injection at a 44 mg/kg. It counts as functional. Put shortly: as §1
The nature of series [5]: Ratio of the amount in brain as a percent of that present in liver at 5 min is expressed as Brain penetration index (BPI). It is filed as functional. A digest of the protocol: as §1
Series [6] in a line: Brain-uptake index (BUI) was determined for the compound in rat. It is filed as functional. Put shortly: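 Rat carotid bolus: male Sprague-Dawley rats (200-300 g) under deep Nembutal anesthesia received a 0.15-mL bolus of ³H2O plus ¹⁴C-labeled compound in 0.01 M HEPES (pH 7.4) into the right carotid artery. Decapitated 5 s later; ipsilateral forebrain homogenized in SDS/urea/EDTA/phosphate buffer (pH 7.4). Duplicate aliquots counted by scintillation, corrected for quench and spillover. BUI = (¹⁴C/³H cpm) brain / (¹⁴C/³H cpm) injectate. Values uncorrected.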

Series [7] relates to Mus musculus. Kind of series: Tested for the quanitity of [14C]-labeled (radioactivity) compound taken up into the brain following subcutaneous injection at a 36 mg/kg. It is filed as functional. A digest of the protocol: as §1
In series [8] the test system is Mus musculus. Description: Tested for the quanitity of [14C]-labeled (radioactivity) compound taken up into the liver following subcutaneous injection at a 36 mg/kg. It is filed as functional. A digest of the protocol:
as §1

A short description of series [9]: Partition coefficient in octanol/water system was determined. It counts as physicochemical.
Series [10] concerns Mus musculus. Description: Tested for the quanitity of [14C]-labeled (radioactivity) compound taken up into the liver following subcutaneous injection at a 100 mg/kg. It is filed as functional.
In series [11] the test system is Mus musculus. Kind of series: Tested for the quanitity of [14C]-labeled (radioactivity) compound taken up into the brain following subcutaneous injection at a 100 mg/kg. It is filed as functional.
Series [12] concerns Mus musculus. Description: Tested for the quanitity of [14C]-labeled (radioactivity) compound taken up into the liver following subcutaneous injection at a 41 mg/kg. It is filed as functional. A digest of the protocol: as §1
In series [13] the test system is Mus musculus. Kind of series: Tested for the quanitity of [14C]-labeled (radioactivity) compound taken up into the brain following subcutaneous injection at a 41 mg/kg. It is filed as functional. Put shortly:
as §1

Series [14] has as its system Mus musculus. Kind of series: Tested for the quanitity of [14C]-labeled (radioactivity) compound taken up into the liver following subcutaneous injection t a 54 mg/kg. It is filed as functional. A digest of the protocol:
as §1

For series [15], the system named is Mus musculus. Description: Tested for the quanitity of [14C]-labeled (radioactivity) compound taken up into the brain following subcutaneous injection at a 54 mg/kg. It counts as functional. A digest of the protocol:
as §1

In series [16] the test system is Mus musculus. Kind of series: Tested for the quanitity of [14C]-labeled (radioactivity) compound taken up into the brain following subcutaneous injection at a 40 mg/kg. It is filed as functional. Put shortly:
as §1

Series [17] deals with Mus musculus. Kind of series: Tested for the quanitity of [14C]-labeled (radioactivity) compound taken up into the liver following subcutaneous injection at a 40 mg/kg. It is filed as functional. Put shortly:
as §1

The test system of series [18] is Mus musculus. Description: Tested for the quanitity of [14C]-labeled (radioactivity) compound taken up into the liver following subcutaneous injection. It is filed as functional.
Series [19] has as its system Mus musculus. Kind of series: Tested for the quanitity of [14C]-labeled (radioactivity) compound taken up into the brain following subcutaneous injection. It is filed as functional.

Regarding `CCCCCCCCCCCCCCCCCC(=O)OCC(COC(=O)CCCN)OC(=O)CCCN` (stereo unspecified), the K in [1] amounted to 8.6. In series [2], this compound yielded a Decrease of 62.1%. Also, the Activity was found to be 1.89 nM/g in [3] and 6.92 nM/g in series [4]. Moreover, in [5], the BPI was determined as 28%. Further, in series [6], the BUI is listed as 45.1.
Compound `CCCCCCCC/C=C/CCCCCCCC(=O)OCC(COC(=O)CCCN)OC(=O)CCCN` (stereo unspecified) returned a K in series [1] of 6. The compound also showed a Decrease in [2] of 74%. For the same compound, the figures for the Activity in series [7] and in series [8] were 1.07 nM/g and 6.32 nM/g, respectively. For the same compound, the BPI in series [5] is 17%. Besides, the BUI in series [6] amounted to 53.2.
Compound `CC/C=C/C/C=C/C/C=C/CCCCCCCC(=O)OCC(COC(=O)CCCN)OC(=O)CCCN` (stereo in doubt) yielded a K in series [9] of 2.13. Further, the Activity in series [10] amounted to 3.79 nM/g; in [11], 2.81 nM/g. For the same compound, the BPI in series [5] stood at 75%. Moreover, in series [6], the BUI is reported as 31.5.
In turn, `CCCCC/C=C/C/C=C/CCCCCCCC(=O)OCC(COC(=O)CCCN)OC(=O)CCCN` (stereo in doubt; 3c (L2G2)) showed a K in series [9] of 4.2. The Activity in series [12] is 8 nM/g; in series [13], 7.74 nM/g. The BPI in series [5] was 97%. The compound further displayed a BUI in series [6] of 25.9.
As to `CCCCC/C=C/C/C=C/CCCCCCCC(=O)OCC(COC(=O)CCCN)OC(=O)CCCN` (stereo in doubt; 3c), the Activity was found to be 9.19 nM/g in series [14] and 1.32 nM/g in series [15]. Moreover, the Decrease in series [2] was found to be 89.3%. For the same compound, the BPI in [5] was found to be 14%.
As to `CC/C=C/C/C=C/C/C=C/CCCCCCCC(=O)OCC(COC(=O)CCCN)OC(=O)CCCN` (stereo in doubt; 3d), the Decrease in series [2] came to 82.6%. Besides, the Activity in [16] turned out to be 1.07 nM/g; in series [17] it was 7.86 nM/g. Also, in [5], the BPI amounted to 15%.
`NCCCC(=O)O` [GAMMA-AMINOBUTYRIC ACID]: in series [1], the K was 0.004. The Decrease in [2] is 62.1%. In addition, the Activity in [18] is 4.2 nM/g; in [19], 0.041 nM/g. In addition, in [5], the BPI was determined as 0.96%. Also, the BUI in [6] was 2.
